The text below walks through data of ChEMBL document CHEMBL5223160, “Lipase-Catalyzed Synthesis and Biological Evaluation of N-Picolineamides as Trypanosoma cruzi Antiproliferative Agents” (ACS Med Chem Lett, 2023).

One series has as its system Vero. Description: Cytotoxicity against african green monkey Vero cells at 10 to 600 uM incubated for 72 hrs by resazurin dye based fluorescence assay. It counts as toxicity, cell-based. The following applies: chlorocebus sabaeus, dose 10-600 µM. The method, boiled down:
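Vero cells were exposed to compounds at 10–600 μM for 72 h at 37 °C. Viability was read by resazurin fluorescence at 590 nm. CC50 was taken as the concentration reducing cell proliferation by 50%, reported ± standard deviation.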
On the technique in general: Alamar Blue is a resazurin reagent that responds to reducing activity.

Series [1] has as its system Trypanosoma cruzi. Description: Antitrypanosomal activity against GFP-expressing intracellular Trypanosoma cruzi Y trypomastigotes infected in african green monkey Vero cells assessed as decrease in number of amastigotes/100 cells incubated for 72 hrs by fluorescence based microplate reader analysis. The format is functional, organism-based. The method in brief:
(§1)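 Vero cells infected with GFP-expressing T. cruzi Y-strain parasites. After parasite removal, compounds were added at one-tenth of their Vero CC50. At 72 h postinfection, cells were lysed and parasite fluorescence was read. Percentage of infected cells and amastigotes per 100 cells were also determined, with nifurtimox as reference.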

Series [2] has as its system Trypanosoma cruzi. Briefly: Antitrypanosomal activity against GFP-expressing intracellular Trypanosoma cruzi Y trypomastigotes infected in african green monkey Vero cells assessed as inhibition of parasite proliferation incubated for 72 hrs by fluorescence based microplate reader analysis.
Series [3] deals with Trypanosoma cruzi. Briefly: Antitrypanosomal activity against GFP-expressing intracellular Trypanosoma cruzi Y trypomastigotes infected in african green monkey Vero cells assessed as decrease in infection level incubated for 72 hrs by fluorescence based microplate reader analysis. It counts as functional, organism-based. The method, boiled down: as §1
Series [4] deals with Trypanosoma cruzi. Description: Antitrypanosomal activity against GFP-expressing intracellular Trypanosoma cruzi Y trypomastigotes infected in african green monkey Vero cells assessed as reduction in infected cell percentage at 40 uM incubated for 72 hrs in the presence of nifurtimox by fluorescence based microplate reader analysis. The format is functional, organism-based. The method, boiled down:
(§2)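 GFP T. cruzi Y-infected Vero cells were cotreated after parasite removal with nifurtimox at 35 μM plus test compound at 20 μM or 40 μM. At 72 h postinfection, percentage of infected cells was determined against nontreated infected controls. Significance was set at p < 0.05.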

Series [5] deals with Trypanosoma cruzi. Briefly: Antitrypanosomal activity against GFP-expressing intracellular Trypanosoma cruzi Y trypomastigotes infected in african green monkey Vero cells assessed as reduction in infected cell percentage at 20 uM incubated for 72 hrs in the presence of nifurtimox by fluorescence based microplate reader analysis. The format is functional, organism-based. The method, boiled down: as §2

Active and inactive are the calls of the source. The rule behind the calls is not given here.

As usually defined, the IC50 is the concentration needed to halve the response being measured. Take `CCCCCCCC/C=C/CCCCCCCC(=O)NCc1ccccn1`: the Activity result in the series on Vero is “Non-Toxic”. Besides, the result in the series with Trypanosoma cruzi [1], in the series on Trypanosoma cruzi [3] and in the series on Trypanosoma cruzi [4] was Active. Besides, in the series on Trypanosoma cruzi [2], the IC50 came to 47.6 µM.
Consider `CCCCCCCC/C=C\CCCCCCCC(=O)NCc1cccnc1`, for which the Activity result with Vero is on record as “Non-Toxic”.
As for `CCCCCC(=O)NCc1ccncc1`, the Activity result in the series on Vero is given as “Non-Toxic”.
On to `CCCCC/C=C\C/C=C\CCCCCCCC(=O)NCc1ccccn1`, for which the Activity result in the series with Vero is recorded as “Non-Toxic”.
The same measure, in the same setting: to `CCCCCCCCCCCCCCCCCC(=O)NCc1cccnc1` belongs “Non-Toxic”; to `CCCCCCCC/C=C\CCCCCCCC(=O)NCc1ccccn1`, “Non-Toxic”.
Regarding `CCCCCCCCCCCC(=O)NCc1cccnc1`, in the series with Vero, the Activity result is “Non-Toxic”.
For `CCCCCCCCCCCC(=O)NCc1ccccn1`, the Activity entry with Vero is “Non-Toxic”. Further, in the series on Trypanosoma cruzi [2], the 50% inhibitory concentration (IC50) was above 100 µM.
With `CC/C=C\C/C=C\C/C=C\CCCCCCCC(=O)NCc1ccccn1`, the Activity entry in the series with Vero is recorded as “Non-Toxic”.
Turning to `CCCCCCCCCCCCCCCCCC(=O)NCc1ccccn1`, the Activity entry in the series on Vero was “Non-Toxic”. Also, the outcome with Trypanosoma cruzi [1], with Trypanosoma cruzi [5] and with Trypanosoma cruzi [3] was Active. In addition, the IC50 in the series on Trypanosoma cruzi [2] was 16.4 µM.
Consider `CC/C=C/C/C=C/C/C=C/CCCCCCCC(=O)O`, for which the Activity result in the series with Vero is listed as “Toxic”.
Turning to `CC(=O)NCc1ccncc1`, in the series with Vero, the Activity entry was “Non-Toxic”.
For the molecule `CCCCCCCCCCCCCCCC(=O)NCc1ccncc1`, the Activity result in the series on Vero is listed as “Non-Toxic”.
For `CCCCCCCCCCCCCCCCCC(=O)NCc1ccncc1`, the Activity result with Vero is listed as “Non-Toxic”.
In the case of `CCCCCCCCC/C=C\CCCCCCC(=O)O`, the Activity entry in the series with Vero is recorded as “Toxic”.
With `CCCCCCCC/C=C/CCCCCCCC(=O)NCc1cccnc1`, the Activity entry in the series on Vero is given as “Non-Toxic”.
Same read-out and setting: with `CCCCCCCC/C=C/CCCCCCCC(=O)NCc1ccncc1` the entry was “Non-Toxic”; with `CCCCC/C=C/C/C=C/CCCCCCCC(=O)O`, “Toxic”; with `CCCCC/C=C\C/C=C\CCCCCCCC(=O)NCc1cccnc1`, “Non-Toxic”.
For the molecule `CCCCCCCCCCCC(=O)NCc1ccncc1`, in the series with Vero, the Activity entry is given as “Non-Toxic”.
The same measure, in the same setting: to `CC/C=C\C/C=C\C/C=C\CCCCCCCC(=O)NCc1cccnc1` belongs “Non-Toxic”.
